This note sets out measurements from ChEMBL document CHEMBL1156418, “Identification and phenotypic characterization of a beta-lactam-dependent, methicillin-resistant Staphylococcus aureus strain” (2007).

Assay [1] has as its system Staphylococcus aureus. In words: Antibacterial activity against methicillin-resistant Staphylococcus aureus 2884. The assay is classed as functional.
For assay [2], the system named is Staphylococcus aureus. In words: Antibacterial activity against methicillin-resistant Staphylococcus aureus 2884 isolate by disc diffusion method. The assay is classed as functional. The method in brief: (§1)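 Disk diffusion on 100-mm Mueller-Hinton agar plates inoculated with a 0.5 McFarland suspension. Disks: oxacillin 5 μg, cefoxitin 30 μg, ceftobiprole 30 μg, amoxicillin-clavulanic acid 20/10 μg, ofloxacin 5 μg, imipenem 10 μg. Inhibition zone diameters were read per CLSI and CASFM guidelines.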
Background: Agar diffusion results depend on both activity and mobility in agar.

Assay [3] concerns Staphylococcus aureus. Put plainly: Antibacterial activity against oxacillin-dependent methicillin-resistant Staphylococcus aureus 2884D isolate at 5 ug by disc diffusion method. The assay is classed as functional, organism-based. The method in brief: as §1
Assay [4] relates to Staphylococcus aureus. In words: Antibacterial activity against methicillin-resistant Staphylococcus aureus 2884 isolate at 5 ug by disc diffusion method. The assay is classed as functional. The conditions noted are these: read-out: IZ. In a few lines:
as §1

The test system of assay [5] is Staphylococcus aureus. Put plainly: Antibacterial activity against methicillin-resistant Staphylococcus aureus 2884 isolate at 30 ug by disc diffusion method. The assay is classed as functional, organism-based. The method in brief:
as §1

Assay [6] relates to Staphylococcus aureus. Put plainly: Effect on blaZ gene expression in oxacillin-dependent methicillin-resistant Staphylococcus aureus 2884D isolate at 0.5 ug/ml by RT-PCR. The assay is classed as functional, organism-based. In a few lines: (§2)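 TaqMan real-time RT-PCR on RNA from exponential-phase cells grown with or without 0.5 μg/ml oxacillin; the dependent strain was also grown on blood agar without oxacillin. Each reaction used 25 ng total RNA, 500 nM primers and 100 nM probe. Cycling: 48°C 30 min, 95°C 10 min, then 40 × (95°C 15 s, 60°C 1 min). Quantified by C_T against a standard curve, expressed relative to 16S; triplicate runs.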

The test system of assay [7] is Staphylococcus aureus. Put plainly: Induction of blaR1 gene expression in methicillin-resistant Staphylococcus aureus 2884 isolate by RT-PCR. The assay is classed as functional, organism-based. In a few lines:
as §2

Assay [8] has as its system Staphylococcus aureus. Put plainly: Antibacterial activity against oxacillin-dependent methicillin-resistant Staphylococcus aureus 2884D isolate assessed as decrease in log bacterial count at >= 256 ug/ml. The assay is classed as functional.
Assay [9] relates to Staphylococcus aureus. In words: Effect on blaZ gene expression in oxacillin-dependent methicillin-resistant Staphylococcus aureus 2884D isolate at 0.5 ug/ml in presence of blood agar by RT-PCR. The assay is classed as functional, organism-based. In a few lines: as §2
Assay [10] has as its system Staphylococcus aureus. In words: Induction of blaR1 gene expression in oxacillin-dependent methicillin-resistant Staphylococcus aureus 2884D isolate by RT-PCR. The assay is classed as functional, organism-based. In a few lines:
as §2

Assay [11] has as its system Staphylococcus aureus. In words: Antibacterial activity against oxacillin-dependent methicillin-resistant Staphylococcus aureus 2884D isolate. The assay is classed as functional.
Assay [12] has as its system Staphylococcus aureus. Put plainly: Antibacterial activity against methicillin-resistant Staphylococcus aureus 2884 isolate assessed as decrease in log bacterial count at 1 ug/ml. The assay is classed as functional.
The subject of assay [13] is Staphylococcus aureus. Put plainly: Decrease in PBP2 gene expression in oxacillin-dependent methicillin-resistant Staphylococcus aureus 2884D isolate by RT-PCR. The assay is classed as functional, organism-based. The method in brief:
as §2

Assay [14] concerns Staphylococcus aureus. Put plainly: Effect on vraSR gene expression in oxacillin-dependent methicillin-resistant Staphylococcus aureus 2884D isolate in presence of blood agar by RT-PCR. The assay is classed as functional, organism-based. In a few lines: as §2
Assay [15] relates to Staphylococcus aureus. In words: Induction of blaI mRNA expression in oxacillin-dependent methicillin-resistant Staphylococcus aureus 2884D isolate by RT-PCR. The assay is classed as functional, organism-based. In a few lines: as §2
Assay [16] deals with Staphylococcus aureus. Put plainly: Induction of blaI mRNA expression in methicillin-resistant Staphylococcus aureus 2884 isolate by RT-PCR. The assay is classed as functional, organism-based. The method in brief:
as §2

≈ marks a conversion by molar mass, not a printed value. Calls of active or inactive are those of the source. The rule behind the calls is not given here.

As to `Nc1nc(/C(=N/O)C(=O)N[C@@H]2C(=O)N3C(C(=O)O)=C(/C=C4\CCN([C@@H]5CCNC5)C4=O)CS[C@H]23)ns1` [CEFTOBIPROLE], in the assay on Staphylococcus aureus [1], it took 2 µg/mL (≈ 3.74 µM) to inhibit growth (MIC). In addition, in the assay on Staphylococcus aureus [2], the “inhibition zone (IZ)” value is 34 mm.
In the case of `CC1COc2c(N3CCN(C)CC3)c(F)cc3c(=O)c(C(=O)O)cn1c23` (stereo unspecified) [OFLOXACIN], the result with Staphylococcus aureus [3] and with Staphylococcus aureus [5] was inactive. For the same molecule, the zone of inhibition at 5 µg/disc with Staphylococcus aureus [4] was 15 mm.
With `CO[C@@]1(NC(=O)Cc2cccs2)C(=O)N2C(C(=O)O)=C(COC(N)=O)CS[C@@H]21` (single isomer, unassigned) [CEFOXITIN], the MIC – broadly, the lowest concentration found to suppress growth – against Staphylococcus aureus [1] amounted to 32 µg/mL (≈ 74.9 µM). The zone of inhibition at 5 µg/disc in the assay with Staphylococcus aureus [4] worked out at 13 mm.
As to `C[C@@H](O)[C@H]1C(=O)N2C(C(=O)O)=C(SCCNC=N)C[C@H]12` [IMIPENEM ANHYDROUS], the MIC with Staphylococcus aureus [1] was 8 µg/mL (≈ 26.7 µM).
Consider `Cc1onc(-c2ccccc2)c1C(=O)N[C@@H]1C(=O)N2[C@@H]1SC(C)(C)[C@@H]2C(=O)O` [OXACILLIN], for which the outcome in the assay on Staphylococcus aureus [6], with Staphylococcus aureus [7], in the assay on Staphylococcus aureus [9], in the assay with Staphylococcus aureus [14] and with Staphylococcus aureus [15] was inactive. The minimal inhibitory concentration (MIC) in the assay on Staphylococcus aureus [1] is 64 µg/mL (≈ 159 µM); in the assay with Staphylococcus aureus [11] it was at least 256 µg/mL. Moreover, the CFU/ml with Staphylococcus aureus [8] worked out at 3; in the assay with Staphylococcus aureus [12] it was 4. For the same molecule, the outcome in the assay on Staphylococcus aureus [10], in the assay with Staphylococcus aureus [13] and in the assay with Staphylococcus aureus [16] was Active. Further, the zone of inhibition at 5 µg/disc in the assay with Staphylococcus aureus [4] was 15 mm.
